# Shown is part of a subset that was picked to be rich in hits.
# IDH1 mut inh – inhibitors of human IDH1 R132H | IDH1 R132H reductase, diaphorase/resazurin fluorescence, 60 min | hit rate 0.18% among 70,000 | inhibition, % at 10 µM; in the data active = inhibition above about 34%; inconclusive = no clear call, values can overlap the other calls; inactive = below about 11%;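 note: 0% = DMSO and 100% = no enzyme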
# Target sequence (O75874 whole entry R132H): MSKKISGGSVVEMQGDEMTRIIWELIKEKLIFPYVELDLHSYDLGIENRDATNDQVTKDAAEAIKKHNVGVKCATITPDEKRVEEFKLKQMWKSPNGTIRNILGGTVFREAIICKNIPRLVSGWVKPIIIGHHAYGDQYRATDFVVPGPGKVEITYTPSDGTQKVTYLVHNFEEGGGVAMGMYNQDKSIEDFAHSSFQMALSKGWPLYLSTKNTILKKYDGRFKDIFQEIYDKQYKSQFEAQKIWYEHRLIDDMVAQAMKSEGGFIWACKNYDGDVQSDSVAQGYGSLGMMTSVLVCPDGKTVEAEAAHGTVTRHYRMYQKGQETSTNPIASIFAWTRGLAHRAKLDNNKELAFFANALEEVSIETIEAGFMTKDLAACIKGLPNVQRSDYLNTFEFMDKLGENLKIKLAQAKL
# T cruzi growth-1 – blocks T. cruzi growth in NIH3T3 culture | T. cruzi beta-gal in NIH3T3, GalScreen luminescence, 90 h | AID 624255 | inhibition, % at 8.34 µM | hit rate 5.9% among 77,000;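 active = mean inhibition above about 93%, with at least 55% of replicates each passing it, limit read from the data, passing the limit was not always enough; inconclusive = only one of those two conditions holds; inactive = neither condition holds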
# KDM4C inh – blocks human GASC-1 (KDM4C) demethylase activity; GST-KDM4C 2-372, H3K9me3 peptide, LANCE TR-FRET; inhibition, % at 12.5 µM; Q9H3R0; hit rate 0.15% among 96,000;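 active = mean replicate inhibition above about 25%, with at least 55% of replicates also reaching it, limit read from the data, passing the limit was not always enough; inconclusive = only one of those two conditions met; inactive = neither condition met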
# Target sequence (Q9H3R0 2-372 limits assumed): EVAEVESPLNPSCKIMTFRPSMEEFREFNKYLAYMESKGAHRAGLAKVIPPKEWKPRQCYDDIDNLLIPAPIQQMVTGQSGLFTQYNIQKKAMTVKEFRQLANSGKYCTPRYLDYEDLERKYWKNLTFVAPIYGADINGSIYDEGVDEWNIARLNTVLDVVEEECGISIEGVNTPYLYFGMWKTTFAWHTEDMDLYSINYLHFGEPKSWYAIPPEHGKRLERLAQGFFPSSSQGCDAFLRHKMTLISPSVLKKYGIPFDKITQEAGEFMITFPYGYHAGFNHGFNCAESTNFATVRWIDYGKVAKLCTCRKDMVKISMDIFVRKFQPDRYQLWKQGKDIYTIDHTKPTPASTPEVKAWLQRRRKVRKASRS
#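 reagent = H3K9me3 peptide substrate, Fe(II), 2-oxoglutarate | system = GST-tagged GASC-1 (JMJD2C) catalytic fragment, aa 2-372 | amount = enzyme final amount 10 nM | read-out = Fall in 671/618 emission ratio as inhibition | medium = HEPES buffer, pH 7.5, plus ascorbate | schedule = 30 min reaction, 60 min detection, RT | measured by = LANCE TR-FRET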
# T cruzi growth-2 – inhibitors of T. cruzi proliferation; hit rate 72% among 5,600; T. cruzi beta-gal in NIH3T3, GalScreen luminescence, 90 h; shares compounds with T cruzi growth-1; inhibition, % at 8.35 µM;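 active = mean replicate inhibition above about 95% and at least 55% of replicates individually reaching it, limit read from the data; inconclusive = only one of the two criteria is met; inactive = neither criterion is met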
# T cruzi growth-3 – blocks T. cruzi growth in NIH3T3 host cells; shares compounds with T cruzi growth-1; T. cruzi beta-gal in NIH3T3, GalScreen luminescence, 90 h; inhibition, % at 2.09 µM; hit rate 21% among 5,600; AID 651740;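 active = mean inhibition above about 95%, with at least 55% of replicates also reaching it, limit read from the data; inconclusive = meets just one of the two conditions; inactive = meets neither condition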;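 note: plate controls were neutral control median for no effect and positive control median for full effect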
# 3T3 cytotox – kills mouse NIH/3T3 fibroblasts | shares compounds with T cruzi growth-1 | hit rate 14% among 5,600 | NIH/3T3 viability, CellTiter-Glo ATP luminescence, 90 h | cytotoxicity (signal decrease), % at 8.35 µM;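 active = mean signal decrease across replicates above about 35% based on untreated-well scatter, with enough replicates individually passing, limit read from the data; inconclusive = no rule stated though some were filed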;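 note: 0% = median of neutral control wells and 100% = median of positive control wells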
# 3T3 cytotox 2 – kills mouse NIH/3T3 fibroblasts; shares compounds with T cruzi growth-1; NIH/3T3 viability, CellTiter-Glo ATP luminescence, 90 h; AID 651744; inhibition, % at 24.9 µM; hit rate 56% among 5,600;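 active = mean loss of cell viability signal at or above a set limit, and enough replicates individually reaching it; inconclusive = meets only the mean limit or only the replicate share; inactive = meets neither condition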;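 note: 0% = median of neutral control wells and 100% = median of positive control wells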
# * marks the source's active call; other numbers are inactive results; ? = inconclusive; / = not tested or not shown; + = active, no number.
SMILES,IDH1 mut inh,T cruzi growth-1,KDM4C inh,T cruzi growth-2,T cruzi growth-3,3T3 cytotox,3T3 cytotox 2
CC(=O)N(C)C[C@H]1OCc2ccccc2-c2c(n(C)c3ccccc23)C(=O)N([C@@H](C)CO)C[C@H]1C,-0.5,-24.4,-0.3,/,/,/,/
COCCNC(=O)C[C@@H]1C[C@H]2c3cc(NC(=O)Nc4ccc(C(F)(F)F)cc4)ccc3O[C@H]2[C@H](CO)O1,-0.1,123.2*,0.2,42.3,-2.2,-14.0,-2.2
Cn1cnc(S(=O)(=O)N2CCCCN3[C@H](CO)[C@H](c4ccc(-c5ccc(F)cc5)cc4)[C@H]3C2)c1,/,?,0.3,?,18.4,18.9,40.6*
CCCC#Cc1ccc2c(c1)O[C@@H](CN(C)S(C)(=O)=O)[C@H](C)CN([C@H](C)CO)S2(=O)=O,-0.2,15.4,-0.5,/,/,/,/
CN(C)CCCCCCNC(=O)[C@@H]1C[C@@H]2C(=O)N3CCC[C@H]3C(=O)N2[C@@H]1c1ccc(O)cc1,0.3,/,/,/,/,/,/
CCn1c(SCC(=O)Nc2ccccc2C)nc2ccccc2c1=O,-0.6,/,/,/,/,/,/
O=C(CSc1nnc(-c2cccnc2)n1-c1ccccc1)Nc1ccc(Oc2ccccc2)cc1,0.2,/,/,/,/,/,/
COc1ccc(C)cc1N(CC(=O)Nc1ccc(I)cc1)S(C)(=O)=O,0.0,/,/,/,/,/,/
CN(C)CC(=O)N1CCCCN2[C@H](CO)[C@@H](c3ccc(-c4cccnc4)cc3)[C@@H]2C1,/,100.6*,-0.1,39.6,-4.9,-16.7,-12.1
C/C=C/c1ccc2c(c1)O[C@H](CN(C)C(=O)Nc1cc(F)ccc1F)[C@@H](C)CN([C@H](C)CO)S2(=O)=O,3.2,28.0,-1.9,/,/,/,/
COc1cc(-c2nc3ccccc3s2)cc(Br)c1OCC(=O)O,2.5,/,/,/,/,/,/
O=C(Nc1ccccc1)N1CCCCN2[C@@H](CO)[C@H](c3ccc(C#Cc4ccccc4)cc3)[C@@H]2C1,/,68.5,-0.9,/,/,/,/
COC(=O)CCCCCCC(=O)N/N=C/c1ccc(OCC(N)=O)cc1,0.2,/,/,/,/,/,/
COc1cccc(S(=O)(=O)N(C)C[C@@H]2OCc3ccccc3-c3ccccc3C(=O)N([C@@H](C)CO)C[C@@H]2C)c1,/,105.0*,0.0,30.3,-1.4,-4.3,8.1
C[C@H](CO)N1C[C@H](C)[C@H](CN(C)C(=O)Nc2ccc3c(c2)OCO3)OCCCC[C@H](C)Oc2ccc(NC(=O)NC3CCCCC3)cc2C1=O,-0.1,110.3*,1.9,105.1*,82.7,-20.3,-16.0
COC(=O)c1ccccc1NC(=O)c1cccc(NC(=O)COc2cc(C)c(Cl)c(C)c2)c1C,0.2,/,/,/,/,/,/
CCC(=O)N(C(=O)CC)c1cc2oc3ccccc3c2cc1OC,-1.5,/,/,/,/,/,/
COC(=O)CCCCCCC(=O)N/N=C/c1ccc(OC)cc1,0.1,/,/,/,/,/,/
COc1ccccc1NC(=O)N1CCCCN2[C@H](C1)[C@@H](c1ccc(-c3cccc(C)c3)cc1)[C@@H]2CO,/,76.7,-1.0,/,/,/,/
O=C(CCCOc1ccc(Cl)cc1Cl)Nc1ccc2c(c1)C(=O)NC2=O,0.1,/,/,/,/,/,/
CC1=C(CC/C(C)=C/C(=O)O)[C@@]2(C)CCCC(C)(C)C2CC1 (some centres not stated),1.0,/,/,/,/,/,/
COC(=O)c1ccc(C)c(NC(=O)CN(c2ccc(Cl)c(Cl)c2)S(C)(=O)=O)c1,0.1,/,/,/,/,/,/
CC(=O)Nc1ccccc1NC(=O)COc1ccc(C(C)(C)C)cc1Br,-0.9,/,/,/,/,/,/
C[C@H]1CCCCO[C@H](CN(C)C(=O)Nc2ccc(F)cc2)[C@@H](C)CN([C@@H](C)CO)C(=O)c2cc(NC(=O)Cc3ccccc3)ccc2O1,/,104.7*,-0.8,108.9*,69.3,-4.5,10.7
C[C@H]1CN([C@@H](C)CO)C(=O)c2cc(C#Cc3ccccc3)cnc2O[C@@H]1CN(C)S(=O)(=O)c1ccccc1F,-0.1,?,/,108.1*,67.9,36.6*,35.5*
SMILES,IDH1 mut inh,T cruzi growth-1,KDM4C inh,T cruzi growth-2,T cruzi growth-3,3T3 cytotox,3T3 cytotox 2
C[C@H]1CN([C@@H](C)CO)C(=O)Cc2cc(NC(=O)C3CCCCC3)ccc2O[C@H]1CN(C)Cc1ccncc1,2.4,21.0,0.8,/,/,/,/
CCCC#Cc1ccc([C@@H]2[C@H]3CN(S(=O)(=O)Cc4ccccc4)CCCCN3[C@H]2CO)cc1,/,80.6,-1.6,/,/,/,/
CN(C)C(=O)[C@@H]1[C@@H](CO)[C@@H]2Cn3c(ccc(C4=CCCCC4)c3=O)[C@@H]2N1Cc1ccccn1,/,+,1.0,-5.5,6.2,3.2,39.0*
COc1ccc(NC(=O)N2CCCCN3[C@@H](CO)[C@@H](c4ccc(C#Cc5ccccn5)cc4)[C@@H]3C2)cc1,/,57.8,-0.9,/,/,/,/
COC(=O)CNC(=O)c1cc2nc(-c3ccc(C)c(C)c3)cc(C(F)(F)F)n2n1,2.4,/,/,/,/,/,/
O=C(CSc1ncn[nH]1)Nc1nsc(-c2ccc(Cl)cc2)n1,0.2,/,/,/,/,/,/
COC(=O)c1c(=O)n(O)c2cc(Cl)c(Cl)cc2[n+]1[O-],0.2,/,/,/,/,/,/
O=C(Nc1nccs1)[C@H]1[C@H](CO)[C@H]2Cn3c(ccc(-c4cccnc4)c3=O)[C@H]2N1CC1CCCC1,/,?,3.7,20.3,-2.6,10.9,54.5*
CC1(C)CC(=O)C2=C(C1)NC1=C(C(=O)c3ccccc31)C2c1ccc(OC(=O)CN2C(=O)C3CCCCC3C2=O)cc1 (configuration not stated),0.9,/,/,/,/,/,/
C[C@@H]1CN([C@@H](C)CO)S(=O)(=O)c2ccc(C3=CCCC3)cc2O[C@@H]1CN(C)C(=O)C1CCCCC1,-0.4,91.3,0.0,/,/,/,/
COc1ccc(NC(=O)C(=O)NCC(=O)Nc2ccccc2OC)cc1,-0.3,/,/,/,/,/,/
Cn1c(SCC(=O)Nc2sc3c(c2C#N)CCCC3)nnc1-c1ccc(Br)cc1,-0.2,/,/,/,/,/,/
COCC#Cc1ccc([C@@H]2[C@@H](CO)N3CCCCN(C(=O)CN(C)C)C[C@@H]23)cc1,/,98.8*,-0.7,5.6,-13.0,-8.5,-11.5
Cc1c(NC(=O)CSc2nc3c(c(C(F)(F)F)n2)CCc2ccccc2-3)c(=O)n(-c2ccccc2)n1C,-0.3,/,/,/,/,/,/
CC(C)(C)S(=O)N1Cc2cc(C(=O)NCCCN3CCOCC3)nc(-c3cccc(C#CCC4CCCC4)c3)c2[C@@H]1CCO (some centres not stated),-0.6,?,-2.4,100.2*,82.2,42.4*,105.2*
O=C(Nc1ccccc1)[C@@H]1[C@@H](CO)[C@@H]2Cn3c(cccc3=O)[C@H]1N2Cc1ccncc1,/,99.7*,1.3,?,12.6,-1.4,3.5
Cc1cccc(-n2c3c(c(=O)[nH]c2=S)C(NC(=O)CN2CCCC2=O)(C(F)(F)F)C(=O)N3)c1 (configuration not stated),7.0,/,/,/,/,/,/
CC(NS(=O)(=O)c1ccc(Br)cc1)C(=O)Nc1cccc(C(F)(F)F)c1 (configuration not stated),-1.0,/,/,/,/,/,/
